# PMI act = activators of human PMI, primary screen, biochemical, fluorescence intensity, near-Km mannose 6-phosphate; purified human PMI, coupled resazurin fluorescence, 20 min; stronger effect = higher value; 1 = vehicle control, 0 substrate-free wells; activation factor at 20 µM; actives 0.005% (n = 190,000);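 active = activation factor of 2 or more at 20 µM, relative to plate controls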
# PMI act hi M6P = human PMI activators, high substrate, primary screen, biochemical, fluorescence intensity, near-saturating mannose 6-phosphate. actives 0.34% (n = 190,000). AID 1216, 2008. coupled PMI enzyme assay, resazurin fluorescence, 20 min; stronger effect = higher value; 1 = untreated enzyme, 0 = substrate-free blank. activation factor at 20 µM;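 active = activation factor of 2 or more at 20 µM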
#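 test system = human PMI in coupled enzyme assay | medium = HEPES-buffered pH 7.4 with magnesium and detergent | also added = 1.0 mM mannose-6-phosphate substrate with 0.22 mM NADP+ | compound = 20 µM single dose | times = 20 min incubation at room temperature | measured by = resorufin fluorescence (Ex 544/Em 590 nm) from resazurin via diaphorase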
# m-calpain inh = inhibitors of pig calpain II, primary screen, biochemical, fluorogenic peptide substrate, 1536-well. purified calpain II, 30 min. inhibition, % at 16 µM. actives 0.37% (n = 220,000);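 active = inhibition above about 50%, limit read from the data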
# Rad51 HR inh = human RAD51 strand exchange inhibitors, primary screen, biochemical, fluorescence | hRad51 DNA strand exchange, fluorescence dequenching | actives 0.085% (n = 200,000) | DNA repair protein RAD51 homolog 1 (Homo sapiens), Q06609 | inhibition, % at 10 µM;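 active = inhibition above 40% at the single screening dose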
# Target sequence (Q06609 whole entry, looked up): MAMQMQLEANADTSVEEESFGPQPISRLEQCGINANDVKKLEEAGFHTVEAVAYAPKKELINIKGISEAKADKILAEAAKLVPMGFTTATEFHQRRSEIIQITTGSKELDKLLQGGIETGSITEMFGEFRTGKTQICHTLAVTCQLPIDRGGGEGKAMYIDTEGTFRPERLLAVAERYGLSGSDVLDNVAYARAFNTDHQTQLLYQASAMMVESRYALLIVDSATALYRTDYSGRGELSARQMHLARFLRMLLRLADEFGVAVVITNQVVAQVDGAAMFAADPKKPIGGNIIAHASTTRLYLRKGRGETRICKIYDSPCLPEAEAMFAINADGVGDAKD
#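 System: human Rad51 nucleoprotein filaments preassembled on unlabelled ssDNA. Reagent: labelled 47-mer dsDNA for strand exchange. Schedule: 30-min compound preincubation and 15-min exchange, both room temperature. Measured by: FRET fluorescence dequenching, excitation 485 nm, emission 520 nm. Read-out: Fluorescence-based percent inhibition, control- and blank-normalised. Benchmarks: plate controls and plate blanks.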
# WT yeast gro inh = growth inhibition of WT strain, primary screen, mitochondrial fusion inhibitor project, WT and mutant strains, chemical genetic. mitochondrial fusion phenotypic screen. inhibition, % at 10 µM. actives 2.1% (n = 190,000); in the data active = inhibition above about 58%; tested in S. cerevisiae
# Lmaj promast = Leishmania major promastigote growth inhibition, primary screen; actives 9% (n = 200,000); Leishmania major promastigotes, resazurin fluorescence viability; inhibition, % at 10 µM; in the data active = inhibition above about 50%;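 note: promastigotes grown with compound for 44 hours at 28 °C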
# Hits are given with their value; n = inactive; x = no result shown. Most compounds without a hit are left out; they make up all but 9.8% or so of the library.
SMILES,PMI act,PMI act hi M6P,m-calpain inh,Rad51 HR inh,WT yeast gro inh,Lmaj promast
COc1ccccc1N1CCN(C(=O)c2ccc(S(=O)(=O)N3CCCC3)cc2)CC1,n,n,n,n,n,62.6
CC1CCc2nc(NC(=O)CN3CCN(Cc4ccc5c(c4)OCO5)CC3)sc2C1 (stereo not drawn),n,n,n,n,n,99
CCCOc1ccc(CCC(=O)N/N=C/c2ccncc2)cc1,x,x,n,n,x,x
CC(NC(=O)CN(c1cccc(C(F)(F)F)c1)S(=O)(=O)c1ccc(Cl)c([N+](=O)[O-])c1)c1ccccc1 (stereo not drawn),n,n,n,n,n,50
O=C(N/N=C/c1ccccn1)c1[nH]c2ccc([N+](=O)[O-])cc2c1-c1ccccc1,n,n,n,n,64.6,98.3
CCN(CC)CCCn1c(C)cc2c(c1=O)C(c1cccc(Cl)c1)C(C#N)=C(N)O2 (stereo not drawn),n,n,n,x,73.5,66.5
CCCn1c(SCC(=O)NC(C)(C)C)nnc1-c1ccco1,n,n,n,n,n,n
O=C(CS(=O)(=O)Cc1ccccc1)NCc1ccco1,n,n,n,n,n,n
CN(Cc1ccc(O)cc1)C1CCCCC1,n,n,n,n,n,93.3
Cc1cc(CN(C)C(=O)CC2C(=O)NCCN2Cc2c(F)cccc2Cl)on1 (stereo not drawn),x,x,n,x,x,x
CC(C)n1cc(CN2CCCC(CO)(Cc3cccc(Cl)c3)C2)cn1 (stereo not drawn),n,n,n,n,n,87
CC(C)C(NS(=O)(=O)c1cccc2nsnc12)C(=O)NCc1ccco1 (stereo not drawn),x,x,n,x,x,x
CCc1nnc(NC(=O)CCC(=O)N2CCN(Cc3ccccc3)CC2)s1,n,n,n,n,n,n
Cc1cc(=O)oc2cc(OCc3ccc(C(=O)OCC(=O)Nc4ccc(N(C)C)cc4)cc3)ccc12,n,n,n,n,n,n
COc1ccc(S(=O)(=O)N(C)CC(=O)N2CCC(C)CC2)cc1Cl,n,n,n,n,n,97
CC(C)[C@H](NS(=O)(=O)c1cccc(C(F)(F)F)c1)C(=O)OCC(N)=O,n,n,n,n,n,n
COc1cc(/C=C/CN2CCN(Cc3ccc(C)o3)C(CCO)C2)ccc1O (stereo not drawn),n,n,n,x,n,n
N#Cc1nc(-c2cccc3ccccc23)oc1NCCN1CCCCC1,n,n,n,n,n,100
Cc1ccc(Nc2nc(CSc3nnc(-c4cccnc4)n3-c3ccccc3F)cs2)cc1,n,n,n,n,n,89.1
Cc1[nH][nH]c(=O)c1C(c1ccc(-c2ccc(Cl)cc2Cl)o1)c1c(C)[nH][nH]c1=O,n,n,n,n,n,100
CCOc1ccccc1OCCCNCc1ccco1,n,n,n,x,n,n
O=C(N/N=C/c1cccs1)c1cc(-c2ccncc2)nc2ccccc12,n,n,n,n,n,n
CCCC(CCC)C(=O)Nc1ccc2c(c1)N(C(=O)CCN1CCN(C)CC1)c1ccccc1CC2,n,n,n,n,n,n
Cc1ccc2nc(Cl)c(/C=N/Nc3ccc(C(=O)O)cc3)cc2c1,x,x,n,n,x,x
O=C1/C(=C\c2cccs2)SC(=S)N1C1CCS(=O)(=O)C1 (stereo not drawn),n,n,n,n,n,77
SMILES,PMI act,PMI act hi M6P,m-calpain inh,Rad51 HR inh,WT yeast gro inh,Lmaj promast
Cc1cnc(NC(=O)CC2CCCC2)s1,n,n,n,n,n,n
O=C(NCc1ccc2c(c1)OCO2)c1cccc(Cl)c1,n,n,n,n,n,n
Cc1nc2ccc(NC(=O)Cc3cccc(F)c3)cc2s1,n,n,n,n,n,62.2
CC(C)N1CSC(=S)N(Cc2ccccc2)C1,n,n,n,x,n,75
O=C1C2CCCCC2C(=O)N1c1ccc(NC2CCN(Cc3ccccc3)CC2)c([N+](=O)[O-])c1 (stereo not drawn),n,n,83.9,x,n,n
c1ccc(C(c2ccccc2)N2CCN(C(c3ccccn3)c3nnnn3C3CCCC3)CC2)cc1 (stereo not drawn),n,n,n,n,n,57.0
C=CCCCOc1ccc(C(=O)O)cc1,n,n,n,x,n,n
N=c1c2c(n(Cc3cccc(Cl)c3)c3c1CCC3)CCCC2,n,n,n,n,62.4,100.1
COc1ccc(S(=O)(=O)N2CCN(C3Cc4ccccc4C3)CC2)cc1,n,n,n,x,n,97
CN(C)c1ccc(C(=O)c2ccc(N(C)C)c3ccccc23)cc1,n,n,n,x,61,n
Cc1ccc(C23CC4CC(CC(C(=O)N5CCN(C)CC5)(C4)C2)C3)cc1,x,x,n,n,x,x
O=C(O)C1=C[C@@H](c2ccc(Br)cc2)C[C@@H](OCc2ccc(CO)cc2)O1,n,n,n,n,n,n
Cc1c(C(=O)N2CCC(C)CC2)sc2ncnc(N(C)c3ccccc3)c12,n,n,n,n,87.9,n
Cc1ccc(-c2nc3ncccc3o2)cc1NC(=O)c1cccs1,n,n,n,n,n,95
CN(C)S(=O)(=O)c1ccc(C(=O)OCn2nnc3ccccc3c2=O)cc1,n,n,n,n,n,n
Cc1nc([N+](=O)[O-])c(Br)n1CC(=O)c1ccc(Br)cc1,n,n,n,n,n,98
Cc1cc(C)cc(N(CCC(=O)Nc2nnc(C3CC3)s2)S(=O)(=O)c2ccc(Cl)cc2)c1,n,n,n,n,n,81.6
O=C(CSCc1c(Cl)cccc1Cl)Nc1ccc2c(c1)OCCO2,n,n,n,x,n,n
Cc1cc(NC(=O)c2ccc(S(=O)(=O)N3CCOCC3)cc2)no1,n,n,n,n,n,54.3
CCOC(=O)c1c(NC(C)=O)sc2c1CCC(C=NCCCN(CC)CC)=C2Sc1ccccc1,x,x,x,n,x,n
COc1ccc(NC(=O)c2noc(C(C)C)c2[N+](=O)[O-])cc1,n,n,53,x,n,n
O=C(C[n+]1cc2ccccc2c2ccccc21)c1ccccc1,n,n,n,n,n,99.3
COc1ccc(-c2nc3ccccc3n2Cc2ccc(C)cc2)cc1,n,n,n,n,n,82
COc1cccc(/C=N/Nc2nc(-c3cccnc3)nc3ccccc23)c1,x,x,n,x,x,x
COc1ccc(-n2cc(CNCCCn3ccnc3)c(-c3ccccc3Cl)n2)cc1,n,n,n,n,n,100.5
COc1ccc(O)c(-c2cc(-c3cccc(Br)c3)n[nH]2)c1,n,n,n,x,n,n
N/C(=N\OC(=O)c1cccc2ccccc12)c1ccc(Br)cc1,n,n,n,n,77,n
Cc1ccc(C)c(Nc2ncccc2C(=O)NCc2cccs2)c1,n,n,n,n,64,n
CN(C)S(=O)(=O)c1ccc(C(=O)Nc2nnc(-c3cccs3)o2)cc1,n,n,n,n,n,53

# Source: PubChem BioAssay
